These results are taken from ChEMBL document CHEMBL4190282, “The Conjugated Double Bond of Coniferyl Aldehyde Is Essential for Heat Shock Factor 1 Mediated Cytotoprotection” (J Nat Prod, 2017).

The target of test [1] is T1, Heat shock factor protein 1 (Mus musculus) (UniProt P38532).
T1 sequence (whole entry): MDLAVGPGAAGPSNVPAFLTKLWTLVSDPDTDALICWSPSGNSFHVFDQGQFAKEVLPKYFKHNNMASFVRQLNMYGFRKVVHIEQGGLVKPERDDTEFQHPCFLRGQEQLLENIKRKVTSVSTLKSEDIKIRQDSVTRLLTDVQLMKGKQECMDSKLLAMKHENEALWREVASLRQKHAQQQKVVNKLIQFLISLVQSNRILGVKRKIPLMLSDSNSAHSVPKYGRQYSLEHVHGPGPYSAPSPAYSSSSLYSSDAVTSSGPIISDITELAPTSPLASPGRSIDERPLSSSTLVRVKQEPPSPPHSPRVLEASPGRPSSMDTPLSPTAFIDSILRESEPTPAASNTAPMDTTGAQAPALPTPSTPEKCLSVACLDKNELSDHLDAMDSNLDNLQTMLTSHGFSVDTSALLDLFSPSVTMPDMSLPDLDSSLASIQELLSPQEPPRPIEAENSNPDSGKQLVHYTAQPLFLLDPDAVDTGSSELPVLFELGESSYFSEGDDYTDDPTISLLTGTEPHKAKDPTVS
Description: Activation of HSF1 in MEF assessed as protection against paclitaxel-induced PARP cleavage at 3 uM pretreated for 1 hr followed by paclitaxel addition measured after 24 hrs by immunoblotting analysis. Format: cell-based. The procedure, abridged: (§1)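 HSF1+/+ or HSF1−/− MEFs in DMEM with heat-inactivated 10% FBS, nonessential amino acids, glutamine, HEPES, 37 °C, 5% CO2. 1 h pretreatment at 3 μM, then 0.5 μM paclitaxel or 20 μM cisplatin for 24 h, or 10 Gy 137Cs γ-rays (3.81 Gy/min) for 48 h. Cleaved PARP and caspase-3 immunoblotted; bands normalized to loading control, fold-change vs negative control, ≥3 independent experiments.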
Background: In western blotting, separated proteins are transferred to a membrane and probed.

In test [2] the test system is Mus musculus. Description: Protection against IR-induced reduction in cellular proliferation in ICR mouse at 10 mg/kg, ip administered once before and three times after 4.5 Gy irradiation measured after 9 days by Ki67 staining-based immunohistochemical analysis. It is filed as functional, organism-based. The method, boiled down:
(§2)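 Female ICR mice (5–6 weeks) given 4.5 Gy whole-body IR, dosed ip at 10 mg/kg once before and three times after IR; 5 per group, sacrificed day 9. BM cellularity from H&E (hematopoietic cells per 200×200 μm area); peripheral WBC, lymphocytes, neutrophils; Ki67 IHC counted in five fields per femur; relative spleen weight vs control. Means ± SD, Student's t test.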

Test [3] deals with L132. Description: Cytoprotective activity against IR-induced cell death in human L-132 cells at 3 uM pretreated for 1 hr followed by 10 Gy irradiation measured after 48 hrs by FACS analysis. Format: functional, cell-based. The procedure, abridged:
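L132 cells in RPMI with 10% FBS. 1 h pretreatment at 3 μM, then 0.5 μM paclitaxel or 20 μM cisplatin for 24 h, or 10 Gy γ-rays for 48 h. Cells trypsinized, washed, stained with propidium iodide and analysed by flow cytometry. Means ± SD of ≥3 independent experiments, fold-change vs negative control.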
For orientation: Flow cytometry measures light scatter and fluorescence of single cells or particles in a stream.

Test [4] addresses T2, Heat shock factor protein 1 (Homo sapiens) (UniProt Q00613).
T2 sequence (whole entry): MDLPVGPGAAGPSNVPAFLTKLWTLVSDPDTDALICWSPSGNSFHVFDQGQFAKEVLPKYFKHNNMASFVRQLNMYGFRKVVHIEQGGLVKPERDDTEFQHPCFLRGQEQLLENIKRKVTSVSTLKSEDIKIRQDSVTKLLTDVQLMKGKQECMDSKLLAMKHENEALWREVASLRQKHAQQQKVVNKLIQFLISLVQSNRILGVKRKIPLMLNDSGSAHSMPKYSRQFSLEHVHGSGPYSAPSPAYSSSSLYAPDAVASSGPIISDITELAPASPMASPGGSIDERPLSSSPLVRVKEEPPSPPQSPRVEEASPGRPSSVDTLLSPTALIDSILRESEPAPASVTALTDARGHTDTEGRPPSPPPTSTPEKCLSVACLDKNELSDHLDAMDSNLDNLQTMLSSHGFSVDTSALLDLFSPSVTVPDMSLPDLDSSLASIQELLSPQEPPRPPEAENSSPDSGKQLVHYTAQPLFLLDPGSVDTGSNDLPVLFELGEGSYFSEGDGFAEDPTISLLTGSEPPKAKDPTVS
Briefly: Activation of HSF1 in human NCI-H460 cells expressing pGL4-hsp70 construct assessed as upregulation of hsp70 promoter activity at 10 to 30 uM after 12 hrs by luciferase reporter gene assay. Format: cell-based. The method, boiled down:
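NCI-H460 cells stably carrying hsp25 or hsp70 promoter–luciferase reporters, seeded, treated after 24 h at 10 or 30 μM and harvested 12 h later. Lysate luciferase normalized to β-galactosidase; mean of three independent experiments, fold-change vs negative control.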
A general note: A reporter such as luciferase makes a cellular process visible.

Test [5] addresses T2, Heat shock factor protein 1 (Homo sapiens). Briefly: Activation of HSF1 in human L132 cells assessed as increase in HSP25 mRNA expression at 3 uM after 12 hrs by RT-PCR analysis. Format: cell-based. The method, boiled down: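 L132 human lung fibroblasts treated 12 h at 3 μM; hsp27 and hsp70 mRNA measured by RT-PCR under the same conditions as immunoblotting. Celastrol 1 μM positive control.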

Test [6] concerns MEF. Briefly: Cytoprotective activity against IR-induced PARP cleavage in HSF1 deficient MEF at 3 uM pretreated for 1 hr followed by 10 Gy irradiation measured after 48 hrs by immunoblotting analysis. It is filed as functional, cell-based. Conditions: Mus musculus. The method, boiled down: as §1
The subject of test [7] is L132. Briefly: Cytoprotective activity against paclitaxel-induced PARP cleavage in human L-132 cells at 3 uM pretreated for 1 hr followed by paclitaxel addition measured after 24 hrs by immunoblotting analysis. It is filed as functional, cell-based. The method, boiled down:
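Human embryonic lung L132 cells in RPMI with 10% FBS. 1 h pretreatment at 3 μM, then 0.5 μM paclitaxel or 20 μM cisplatin for 24 h, or 10 Gy 137Cs γ-rays (3.81 Gy/min) for 48 h. Cleaved PARP and caspase-3 immunoblotted (ECL); bands normalized to loading control, fold-change vs negative control, ≥3 independent experiments.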

Test [8] has as its system Mus musculus. Description: Protection against IR-induced reduction in circulating neutrophils in ICR mouse at 10 mg/kg, ip administered once before and three times after 4.5 Gy irradiation measured after 9 days. It is filed as functional, organism-based. The method, boiled down:
as §2

In test [9] the target is T1, Heat shock factor protein 1 (Mus musculus). Description: Activation of HSF1 in MEF assessed as protection against cisplatin-induced caspase3 cleavage at 3 uM pretreated for 1 hr followed by cisplatin addition measured after 24 hrs by immunoblotting analysis. Format: cell-based. The procedure, abridged:
as §1

In test [10] the test system is MEF. Briefly: Cytoprotective activity against cisplatin-induced PARP cleavage in HSF1 deficient MEF at 3 uM pretreated for 1 hr followed by cisplatin addition measured after 24 hrs by immunoblotting analysis. Format: functional, cell-based. Conditions: Mus musculus. The procedure, abridged:
as §1

Test [11] has as its system MEF. Description: Cytoprotective activity against paclitaxel-induced caspase3 cleavage in HSF1 deficient MEF at 3 uM pretreated for 1 hr followed by paclitaxel addition measured after 24 hrs by immunoblotting analysis. Format: functional, cell-based. Conditions: Mus musculus. The method, boiled down: as §1
The target in test [12] is T2, Heat shock factor protein 1 (Homo sapiens). Briefly: Activation of HSF1 in human L132 cells assessed as increase in HSP27 protein levels after 12 hrs by immunoblotting analysis. It is filed as cell-based. The procedure, abridged:
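L132 cells treated at 3 μM for 12 h, or at various doses for 12 h, or at 3 μM over a time course. Lysates resolved by SDS-PAGE, blotted to nitrocellulose, milk-blocked, primary antibodies 18 h at 4 °C, ECL detection. HSP27, HSP70 and Ser326-phospho-HSF1 bands normalized to loading control; ≥3 independent experiments; celastrol 1 μM positive control.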

Calls of active or inactive are those of the source. The calls are words filed in the database; no cut-off is given here.

As to `COc1cc(/C=C/CO)ccc1O` [CONIFERYL ALCOHOL], the outcome (in test [1]; with Mus musculus [2]; in the test on L132 [3]; in [4]; in [5]; in the test on L132 [7]) was Active. Moreover, the outcome (with Mus musculus [8]; in [9]) was Active. The result in the test on MEF [6], with MEF [10] and in the test on MEF [11] was inactive.
As for `COc1cc(/C=C/C=O)ccc1O` [CONIFERYL ALDEHYDE], the outcome (in test [1]; in the test with Mus musculus [2]; in the test on L132 [3]; in [4]; in [5]; in the test with L132 [7]) was Active. For the same compound, the outcome (in the test on Mus musculus [8]; in [9]) was Active. For the same compound, the outcome in the test on MEF [6], in the test with MEF [10] and with MEF [11] was inactive. The Activity result in [12] is “Dose-dependent effect”.
